Source: ChEMBL document CHEMBL1155362, “Synthesis, characterization and derivatization of some novel types of mono- and bis-imidazolidineiminothiones and imidazolidineiminodithiones with antitumor, antiviral, antibacterial and antifungal activities--part I” (Eur J Med Chem, 2009)
≈ marks a conversion by molar mass, not a printed value. Calls of active or inactive are those of the source. The rule behind the calls is not given here.

Key:
[1] = tested on: Aspergillus niger; assay: Antifungal activity against Aspergillus niger Ferm-BAM C-21 at 5 mg/ml by agar disk diffusion assay; assay type: functional; settings: read-out: DIZ
Procedure, shortened: (§1)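 Fungi maintained on Czapek's Dox agar; agar well diffusion with 1 cm wells and […] of each concentration (1, 2.5, 5 mg/mL) in DMF; inhibition zone diameter measured.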

[2] = tested on: Bacillus subtilis; assay: Antibacterial activity against Bacillus subtilis NCIB 3610 at 5 mg/ml by agar disk diffusion assay; assay type: functional; settings: Bacillus subtilis, NCIB 3610; read-out: DIZ
[3] = tested on: Pseudomonas aeruginosa; assay: Antibacterial activity against Pseudomonas aeruginosa NCIB 9016 at 1 mg/ml by agar disk diffusion assay; assay type: functional; settings: Pseudomonas aeruginosa, NCIB 9016; read-out: DIZ
[4] = tested on: HeLa; assay: Cytotoxicity against human HeLa cells assessed as surviving fraction after 48 hrs by SRB assay; assay type: functional, cell-based; settings: Homo sapiens, HeLa, 48 h; read-out: IC50
Procedure, shortened: (§2)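 Cells seeded at 10⁴ cells/well and left 24 h to attach, then exposed to […] in triplicate wells per dose. Incubation 48 h, 37 °C, 5% CO₂. Cells fixed and stained with sulforhodamine B, excess dye removed with acetic acid, bound dye taken up in Tris EDTA and read on an ELISA reader. Surviving fraction plotted against concentration.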

[5] = tested on: Salmonella typhi; assay: Antimicrobial activity against Salmonella typhi NCIMB 9331 by macrotube dilution assay; assay type: functional, Salmonella enterica subsp. enterica serovar Typhi; settings: Salmonella enterica
[6] = tested on: MCF7; assay: Cytotoxicity against human MCF7 cells assessed as surviving fraction after 48 hrs by SRB assay; assay type: functional, cell-based; settings: Homo sapiens, MCF7, 48 h; read-out: IC50; procedure, shortened: as §2
[7] = Antitumor activity against mouse EAC cells assessed as inhibition of cell viability at 100 ug/ml after 2 hrs by trypan blue exclusion assay; assay type: functional; settings: Ehrlich
Procedure, shortened: (§3)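 EAC cells aspirated from ascitic fluid of inoculated mice and diluted in saline; 0.1 mL cell suspension, 0.8 mL RPMI 1640 and 0.1 mL compound (25, 50 or 100) incubated 2 h at 37 °C; non-viable cells counted by trypan blue exclusion; % non-viable = dead/total × 100.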

[8] = tested on: Staphylococcus aureus; assay: Antimicrobial activity against Staphylococcus aureus NCTC 7447 by macrotube dilution assay; assay type: functional
[9] = tested on: Bacillus subtilis; assay: Antibacterial activity against Bacillus subtilis NCIB 3610 at 1 mg/ml by agar disk diffusion assay; assay type: functional; settings: Bacillus subtilis, NCIB 3610; read-out: DIZ
[10] = tested on: HCT-116; assay: Cytotoxicity against human HCT116 cells assessed as surviving fraction after 48 hrs by SRB assay; assay type: functional, cell-based; settings: Homo sapiens, HCT-116, 48 h; read-out: IC50; procedure, shortened: as §2
[11] = tested on: Candida albicans; assay: Antifungal activity against Candida albicans IMRU 3669 at 1 mg/ml by agar disk diffusion assay; assay type: functional; settings: read-out: DIZ; procedure, shortened: as §1
[12] = tested on: HCT-116; assay: Cytotoxicity against human HCT116 cells assessed as reduction in surviving fraction at 1 ug/ml after 48 hrs by SRB assay; assay type: functional, cell-based
Procedure, shortened: (§4)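 HCT116 cells seeded at 10⁴ per well and allowed to attach for 24 h; exposed to 0, 1, 2.5, 5 or 10 in triplicate for 48 h at 37 °C in 5% CO₂; fixed and stained with sulforhodamine B; bound dye recovered in Tris EDTA and read on an ELISA reader; surviving fraction plotted against concentration.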

[13] = tested on: MCF7; assay: Cytotoxicity against human MCF7 cells assessed as reduction in surviving fraction at 5.0 ug/ml after 48 hrs by SRB assay; assay type: functional, cell-based; procedure, shortened: as §2
[14] = tested on: Aspergillus niger; assay: Antifungal activity against Aspergillus niger Ferm-BAM C-21 at 2.5 mg/ml by agar disk diffusion assay; assay type: functional; settings: read-out: DIZ; procedure, shortened: as §1
[15] = tested on: HCT-116; assay: Cytotoxicity against human HCT116 cells assessed as reduction in surviving fraction at 5.0 ug/ml after 48 hrs by SRB assay; assay type: functional, cell-based; procedure, shortened: as §4
[16] = tested on: Candida albicans; assay: Antifungal activity against Candida albicans IMRU 3669 by macrotube dilution assay; assay type: functional
Procedure, shortened: (§5)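 Macrotube twofold dilution per NCCLS/CLSI guidelines for fungi; 2 mg compound in 2.0 mL DMF, serially diluted across 14 tubes of Czapek's Dox medium, with a control tube; inoculum added to halve the concentration; 30 °C for 72 h; MIC is the lowest concentration without visible growth.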

[17] = Antitumor activity against mouse EAC cells assessed as inhibition of cell viability at 25 ug/ml after 2 hrs by trypan blue exclusion assay; assay type: functional; settings: Ehrlich; procedure, shortened: as §3
[18] = tested on: MCF7; assay: Cytotoxicity against human MCF7 cells assessed as reduction in surviving fraction at 1 ug/ml after 48 hrs by SRB assay; assay type: functional, cell-based; procedure, shortened: as §2
[19] = tested on: Coxsackievirus B4; assay: Antiviral activity against Coxsackievirus B4 infected african green monkey Vero cells at 10^-4 dilution of 5 mg/ml by plaque formation assay; assay type: functional, organism-based
Procedure, shortened: (§6)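 Compound dilutions prepared from a 5 mg/mL DMSO stock, using the maximum non-toxic dilution for Vero cells over 3 days; 0.1 mL virus (10³) mixed with 0.1 mL compound for 1 h at room temperature; mixture inoculated onto washed Vero monolayers in 12-well plates and adsorbed at 37 °C; 2× MEM/agarose overlay applied; read-out % reduction in plaque count versus untreated virus control.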

[20] = tested on: Aspergillus niger; assay: Antifungal activity against Aspergillus niger Ferm-BAM C-21 at 1 mg/ml by agar disk diffusion assay; assay type: functional; settings: read-out: DIZ; procedure, shortened: as §1
[21] = tested on: Aspergillus niger; assay: Antifungal activity against Aspergillus niger Ferm-BAM C-21 by macrotube dilution assay; assay type: functional; procedure, shortened: as §5
[22] = tested on: Human alphaherpesvirus 1; assay: Antiviral activity against HSV1 infected african green monkey Vero cells at 10^-4 dilution of 5 mg/ml by plaque formation assay; assay type: functional; procedure, shortened: as §6
[23] = tested on: MCF7; assay: Cytotoxicity against human MCF7 cells assessed as reduction in surviving fraction at 10.0 ug/ml after 48 hrs by SRB assay; assay type: functional, cell-based; procedure, shortened: as §2
[24] = tested on: U-251; assay: Cytotoxicity against human U251 cells assessed as reduction in surviving fraction at 1 ug/ml after 48 hrs by SRB assay; assay type: functional, cell-based; procedure, shortened: as §2
[25] = tested on: Klebsiella pneumoniae; assay: Antimicrobial activity against Klebsiella pneumoniae NCIMB 9111 by macrotube dilution assay; assay type: functional
[26] = tested on: Candida albicans; assay: Antifungal activity against Candida albicans IMRU 3669 at 2.5 mg/ml by agar disk diffusion assay; assay type: functional; settings: read-out: DIZ; procedure, shortened: as §1
[27] = tested on: Bacillus subtilis; assay: Antimicrobial activity against Bacillus subtilis NCTC 1040 by macrotube dilution assay; assay type: functional
[28] = tested on: Hepatovirus A; assay: Antiviral activity against Hepatitis A virus infected african green monkey Vero cells at 10^-4 dilution of 5 mg/ml by plaque formation assay; assay type: functional; procedure, shortened: as §6
[29] = tested on: Bacillus subtilis; assay: Antibacterial activity against Bacillus subtilis NCIB 3610 at 2.5 mg/ml by agar disk diffusion assay; assay type: functional; settings: Bacillus subtilis, NCIB 3610; read-out: DIZ
[30] = tested on: Pseudomonas aeruginosa; assay: Antibacterial activity against Pseudomonas aeruginosa NCIB 9016 at 2.5 mg/ml by agar disk diffusion assay; assay type: functional; settings: Pseudomonas aeruginosa, NCIB 9016; read-out: DIZ
[31] = tested on: MCF7; assay: Cytotoxicity against human MCF7 cells assessed as reduction in surviving fraction at 2.5 ug/ml after 48 hrs by SRB assay; assay type: functional, cell-based; procedure, shortened: as §2
[32] = tested on: U-251; assay: Cytotoxicity against human U251 cells assessed as reduction in surviving fraction at 5.0 ug/ml after 48 hrs by SRB assay; assay type: functional, cell-based; procedure, shortened: as §2
[33] = tested on: U-251; assay: Cytotoxicity against human U251 cells assessed as reduction in surviving fraction at 10.0 ug/ml after 48 hrs by SRB assay; assay type: functional, cell-based; procedure, shortened: as §2
[34] = tested on: Pseudomonas aeruginosa; assay: Antibacterial activity against Pseudomonas aeruginosa NCIB 9016 at 5 mg/ml by agar disk diffusion assay; assay type: functional; settings: Pseudomonas aeruginosa, NCIB 9016; read-out: DIZ
[35] = tested on: HepG2; assay: Cytotoxicity against human HepG2 cells assessed as surviving fraction after 48 hrs by SRB assay; assay type: functional, cell-based; settings: hepg2; procedure, shortened: as §2
[36] = Antitumor activity against mouse EAC cells assessed as inhibition of cell viability at 50 ug/ml after 2 hrs by trypan blue exclusion assay; assay type: functional; settings: Ehrlich; procedure, shortened: as §3
[37] = tested on: Candida albicans; assay: Antifungal activity against Candida albicans IMRU 3669 at 5 mg/ml by agar disk diffusion assay; assay type: functional; settings: Candida albicans, IMRU 3669; read-out: DIZ; procedure, shortened: as §1
[38] = tested on: U-251; assay: Cytotoxicity against human U251 cells assessed as reduction in surviving fraction at 2.5 ug/ml after 48 hrs by SRB assay; assay type: functional, cell-based; procedure, shortened: as §2
[39] = tested on: HCT-116; assay: Cytotoxicity against human HCT116 cells assessed as reduction in surviving fraction at 10.0 ug/ml after 48 hrs by SRB assay; assay type: functional, cell-based; procedure, shortened: as §4
[40] = tested on: U-251; assay: Cytotoxicity against human U251 cells assessed as surviving fraction after 48 hrs by SRB assay; assay type: functional, cell-based; settings: Homo sapiens, U-251, 48 h; read-out: IC50; procedure, shortened: as §2
[41] = tested on: HCT-116; assay: Cytotoxicity against human HCT116 cells assessed as reduction in surviving fraction at 2.5 ug/ml after 48 hrs by SRB assay; assay type: functional, cell-based; procedure, shortened: as §4
[42] = tested on: Aspergillus niger; assay: Antifungal activity against Aspergillus niger IMI 31726 at 4 mg/ml by agar disk diffusion assay; assay type: functional; settings: read-out: DIZ
[43] = tested on: Escherichia coli; assay: Antibacterial activity against Escherichia coli NCTC 10416 at 4 mg/ml by agar disk diffusion assay; assay type: functional; settings: read-out: DIZ
[44] = tested on: Staphylococcus aureus; assay: Antibacterial activity against Staphylococcus aureus NCTC 7447 at 4 mg/ml by agar disk diffusion assay; assay type: functional; settings: read-out: DIZ
[45] = tested on: Bacillus subtilis; assay: Antibacterial activity against Bacillus subtilis NCTC 1040 at 4 mg/ml by agar disk diffusion assay; assay type: functional; settings: read-out: DIZ
[46] = tested on: Salmonella typhi; assay: Antibacterial activity against Salmonella typhi NCIMB 9331 at 4 mg/ml by agar disk diffusion assay; assay type: functional, Salmonella enterica subsp. enterica serovar Typhi; settings: Salmonella enterica, read-out: DIZ
[47] = tested on: Candida albicans; assay: Antifungal activity against Candida albicans IMRU 3669 at 4 mg/ml by agar disk diffusion assay; assay type: functional; settings: read-out: DIZ

N=C1C(=S)N(c2ccc(Br)cc2)C(=S)N1c1ccc(Br)cc1
zone of inhibition at 5000 µg/mL [1]: 20 mm | zone of inhibition at 5000 µg/mL [2]: 32 mm | zone of inhibition at 1000 µg/mL [3]: 18 mm | IC50 [4]: 8.93 µg/mL (≈ 19.6 µM) | MIC [5]: 1.95 µg/mL (≈ 4.28 µM) | IC50 [6]: 3.09 µg/mL (≈ 6.79 µM) | inhibition at 100 µg/mL [7]: 90% | MIC [8]: 15.6 µg/mL (≈ 34.3 µM) | zone of inhibition at 1000 µg/mL [9]: 21 mm | IC50 [10]: 4.56 µg/mL (≈ 10 µM) | zone of inhibition at 1000 µg/mL [11]: 18 mm | Activity [12]: Active | Activity [13]: Active | zone of inhibition at 2500 µg/mL [14]: 18 mm | Activity [15]: Active | MIC [16]: 1.95 µg/mL (≈ 4.28 µM) | inhibition at 25 µg/mL [17]: 50% | Activity [18]: Active | Activity [19]: inactive | zone of inhibition at 1000 µg/mL [20]: 15 mm | MIC [21]: 0.49 µg/mL (≈ 1.08 µM) | Activity [22]: 50% | Activity [23]: Active | Activity [24]: Active | MIC [25]: 7.8 µg/mL (≈ 17.1 µM) | zone of inhibition at 2500 µg/mL [26]: 20 mm | MIC [27]: 3.9 µg/mL (≈ 8.57 µM) | Activity [28]: inactive | zone of inhibition at 2500 µg/mL [29]: 25 mm | zone of inhibition at 2500 µg/mL [30]: 19 mm | Activity [31]: Active | Activity [32]: Active | Activity [33]: Active | zone of inhibition at 5000 µg/mL [34]: 21 mm | IC50 [35]: Not Active | inhibition at 50 µg/mL [36]: 70% | zone of inhibition at 5000 µg/mL [37]: 23 mm | Activity [38]: Active | Activity [39]: Active | IC50 [40]: 1.28 µg/mL (≈ 2.81 µM) | Activity [41]: Active

N=C1C(=S)N(c2ccc(Br)cc2)C(=O)N1c1ccc(Cl)c(C(F)(F)F)c1
zone of inhibition at 4000 µg/mL [42]: 16 mm | zone of inhibition at 4000 µg/mL [43]: 18 mm | zone of inhibition at 4000 µg/mL [44]: 17.5 mm | zone of inhibition at 4000 µg/mL [45]: 16 mm | Activity [19]: inactive | Activity [22]: 50% | Activity [28]: inactive | zone of inhibition at 4000 µg/mL [46]: 16.5 mm | zone of inhibition at 4000 µg/mL [47]: 16 mm
